Measured values collected from several papers.
Compare with care: the assays were run in different laboratories.
KMT5A: N-lysine methyltransferase KMT5A (KMT5A, Homo sapiens, UniProt Q9NQR1)
ABL1 T315I: Tyrosine-protein kinase ABL1 (ABL1, Homo sapiens, UniProt P00519, T315I)

| Structure (SMILES) | target | assay | setting | measurement | result |
| --- | --- | --- | --- | --- | --- |
| Cc1cc(O)c(C=O)c2c1C(=O)Oc1c(C)c(O)c3c(c1O2)C(O)OC3=O (stereo not shown) | KMT5A | cell-free assay | 10 µM | inhibition | -14% |
| CN(C)C1CCN(CC#Cc2nn(C3CCCC3)c3nc(NCc4ccccc4)ncc23)C1 (stereo not shown) | Misshapen-like kinase 1 (MINK1, Homo sapiens, UniProt Q8N4C8) | enzyme activity, inhibitor, FRET | 10 µM | inhibition | 55% |
| Cc1ccc(Nc2nccc(N(C)c3ccc4c(C)n(C)nc4c3)n2)cc1S(N)(=O)=O | cAMP-dependent protein kinase catalytic subunit alpha (PRKACA, Bos taurus, UniProt P00517) | enzyme activity, inhibitor | 10 µM | inhibition | -19% |
| O=C(c1ccc(F)cc1)N(Cc1ccccc1)C1CCCCC1 | Delta-type opioid receptor (OPRD1, Homo sapiens, UniProt P41143) | ligand displacement | 10 µM | inhibition | 0% |
| Oc1ccc(-c2nc(-c3ccncc3)c(-c3ccc(F)cc3)[nH]2)cc1 | Histone acetyltransferase p300 (EP300, Homo sapiens, UniProt Q09472) | thermal stability, DSF | 10 µM | ΔTm | 0.33 °C |
| COc1cc(-c2cc(-c3ccc(N4CCNCC4)cc3)cnc2N)cc(OC)c1OC | ABL1 T315I | enzyme activity, inhibitor | 1 µM | inhibition | 57% |
| Cc1cc(NC(=O)c2cccc3cc(-c4cccc5[nH]nc(N)c45)ccc23)ccc1F | Tyrosine-protein kinase ABL1 (ABL1, Homo sapiens, UniProt P00519, Q252H) | enzyme activity, inhibitor | 0.1 µM | activity vs control | 88% |
| Oc1cccc(Nc2nc(-c3ccc(F)cc3F)cs2)c1 | Cholecystokinin receptor type A (CCKAR, Homo sapiens, UniProt P32238) | cell-free assay | 10 µM | inhibition | 76% |
| Nc1ncnc2occ(-c3ccc(NC(=O)Nc4cc(C(F)(F)F)ccc4F)cc3)c12 | Serine/threonine-protein kinase RIO1 (RIOK1, Homo sapiens, UniProt Q9BRS2) | cell-free assay, inhibitor | 20 µM | remaining signal | 89% |
| Cc1cnc(NC2CCOCC2)nc1-n1cnc(C(=O)NC(CN)c2cc(F)cc(Cl)c2)c1 (stereo not shown) | Tyrosine-protein kinase ABL1 (ABL1, Homo sapiens, UniProt P00519, Y253F) | enzyme activity, inhibitor, radiometric | 1 µM | remaining activity | 102% |
| CCCOc1ccc(OC)c(F)c1C(=O)c1ccc(C(=O)N[C@@H]2CNC[C@H]2NC(=O)c2ccc3[nH]ncc3c2)cc1 | ABL1 T315I | enzyme activity, inhibitor | 10 µM | remaining activity | 85% |
| Cc1ccc(C(=O)Nc2ccc(CN3CCN(C)CC3)c(C(F)(F)F)c2)cc1C#Cc1cnc2cccnn12 | Serine/threonine-protein kinase Nek10 (NEK10, Homo sapiens, UniProt Q6ZWH5) | enzyme activity, inhibitor | 23.5 nM | remaining activity | 100% |
| O=c1oc2c(O)c(O)cc3c(=O)oc4c(O)c(O)cc1c4c23 | KMT5A | cell-free assay | 10 µM | inhibition | 2% |
